Results taken from the M2OR odorant receptor database.
Residue numbers refer to the chain shown, from its start.

Key:
Details in all cases: stereoisomer not certain
[1] = target: T1, OR5M3 (Homo sapiens) (UniProt Q8NGP4)
T1 sequence (whole entry): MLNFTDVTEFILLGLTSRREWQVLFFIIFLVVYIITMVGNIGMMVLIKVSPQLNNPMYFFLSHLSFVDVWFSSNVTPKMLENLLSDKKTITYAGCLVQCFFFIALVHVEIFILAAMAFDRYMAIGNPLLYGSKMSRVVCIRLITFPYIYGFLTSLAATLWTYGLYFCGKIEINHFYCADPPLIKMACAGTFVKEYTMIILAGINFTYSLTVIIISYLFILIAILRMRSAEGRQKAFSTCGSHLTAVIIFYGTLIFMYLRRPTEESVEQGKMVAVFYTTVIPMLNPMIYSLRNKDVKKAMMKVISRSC
In short: (§1)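 Transient luciferase assays in mammalian cell lines were common, though methods varied by source. The values come from published papers and their supplementary material, with extra details from the original authors when needed. Responsive refers to a measured signal the original authors judged statistically different from baseline, and non-responsive (inactive) to the remainder.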

[2] = target: T2, OR5K3 (Homo sapiens) (UniProt A6NET4)
T2 sequence (whole entry): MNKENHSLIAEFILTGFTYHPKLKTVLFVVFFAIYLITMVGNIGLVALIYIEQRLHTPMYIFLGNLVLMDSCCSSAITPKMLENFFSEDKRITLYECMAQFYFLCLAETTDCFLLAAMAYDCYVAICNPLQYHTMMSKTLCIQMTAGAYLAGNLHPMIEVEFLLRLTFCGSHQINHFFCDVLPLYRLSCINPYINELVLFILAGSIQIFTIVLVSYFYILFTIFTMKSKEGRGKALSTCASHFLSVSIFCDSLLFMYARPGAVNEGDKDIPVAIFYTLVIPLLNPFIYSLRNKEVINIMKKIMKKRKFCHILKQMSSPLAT
In short: as §1

[3] = target: T3, OR5K4 (Homo sapiens) (UniProt A6NMS3)
T3 sequence (whole entry): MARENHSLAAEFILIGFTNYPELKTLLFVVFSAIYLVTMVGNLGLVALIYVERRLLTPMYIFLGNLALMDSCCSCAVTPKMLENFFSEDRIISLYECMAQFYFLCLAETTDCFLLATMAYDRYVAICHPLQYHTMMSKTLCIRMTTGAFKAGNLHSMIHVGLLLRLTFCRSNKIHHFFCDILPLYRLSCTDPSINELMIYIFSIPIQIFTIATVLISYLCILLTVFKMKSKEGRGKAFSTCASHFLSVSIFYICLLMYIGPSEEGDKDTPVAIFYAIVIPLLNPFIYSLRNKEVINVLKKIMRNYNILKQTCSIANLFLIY
In short: as §1

[4] = target: T4, OR5L1 (Homo sapiens) (UniProt Q8NGL2)
T4 sequence (whole entry): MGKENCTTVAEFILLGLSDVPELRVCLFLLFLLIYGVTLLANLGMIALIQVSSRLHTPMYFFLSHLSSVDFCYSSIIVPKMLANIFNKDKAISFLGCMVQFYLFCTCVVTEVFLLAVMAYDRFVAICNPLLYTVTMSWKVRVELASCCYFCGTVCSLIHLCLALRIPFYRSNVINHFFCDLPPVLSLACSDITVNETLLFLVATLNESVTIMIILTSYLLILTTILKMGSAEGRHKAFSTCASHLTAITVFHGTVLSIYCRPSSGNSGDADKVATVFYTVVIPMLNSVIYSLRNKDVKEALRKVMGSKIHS
In short: as §1

[5] = target: T5, OR5L2 (Homo sapiens) (UniProt Q8NGL0)
T5 sequence (whole entry): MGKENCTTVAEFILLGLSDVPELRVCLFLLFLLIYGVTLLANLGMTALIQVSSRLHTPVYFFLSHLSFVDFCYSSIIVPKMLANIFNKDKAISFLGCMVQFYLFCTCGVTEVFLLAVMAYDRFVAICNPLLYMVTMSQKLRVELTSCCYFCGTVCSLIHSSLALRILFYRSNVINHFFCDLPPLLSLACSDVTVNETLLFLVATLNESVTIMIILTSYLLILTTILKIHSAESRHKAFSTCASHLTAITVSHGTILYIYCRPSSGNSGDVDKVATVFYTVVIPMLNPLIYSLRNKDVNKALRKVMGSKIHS
In short: as §1

[6] = target: T6, OR5M1 (Homo sapiens) (UniProt Q8NGP8)
T6 sequence (whole entry): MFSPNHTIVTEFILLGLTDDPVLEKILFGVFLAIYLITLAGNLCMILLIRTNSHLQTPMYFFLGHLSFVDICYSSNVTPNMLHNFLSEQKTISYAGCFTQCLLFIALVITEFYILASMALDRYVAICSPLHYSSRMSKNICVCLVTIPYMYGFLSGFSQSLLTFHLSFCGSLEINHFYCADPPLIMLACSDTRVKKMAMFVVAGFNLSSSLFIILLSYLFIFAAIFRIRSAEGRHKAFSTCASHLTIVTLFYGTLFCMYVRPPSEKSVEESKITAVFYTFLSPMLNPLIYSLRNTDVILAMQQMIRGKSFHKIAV
In short: as §1

[7] = tested on: T7, OR5M1 T295R M301I
T7 sequence (whole entry): T6 sequence (whole entry) with T295R, M301I
In short: as §1

[8] = target: T8, OR5M10 (Homo sapiens) (UniProt Q6IEU7)
T8 sequence (whole entry): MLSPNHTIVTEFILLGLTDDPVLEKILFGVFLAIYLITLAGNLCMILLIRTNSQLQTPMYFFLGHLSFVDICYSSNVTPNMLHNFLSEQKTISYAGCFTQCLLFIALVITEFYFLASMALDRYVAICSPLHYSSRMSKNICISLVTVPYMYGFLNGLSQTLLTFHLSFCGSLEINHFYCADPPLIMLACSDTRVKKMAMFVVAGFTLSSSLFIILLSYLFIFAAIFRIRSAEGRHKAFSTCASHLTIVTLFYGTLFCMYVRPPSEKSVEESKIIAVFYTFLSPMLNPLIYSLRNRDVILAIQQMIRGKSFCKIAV
In short: as §1

[9] = target: T9, OR5M11 (Homo sapiens) (UniProt Q96RB7)
T9 sequence (whole entry): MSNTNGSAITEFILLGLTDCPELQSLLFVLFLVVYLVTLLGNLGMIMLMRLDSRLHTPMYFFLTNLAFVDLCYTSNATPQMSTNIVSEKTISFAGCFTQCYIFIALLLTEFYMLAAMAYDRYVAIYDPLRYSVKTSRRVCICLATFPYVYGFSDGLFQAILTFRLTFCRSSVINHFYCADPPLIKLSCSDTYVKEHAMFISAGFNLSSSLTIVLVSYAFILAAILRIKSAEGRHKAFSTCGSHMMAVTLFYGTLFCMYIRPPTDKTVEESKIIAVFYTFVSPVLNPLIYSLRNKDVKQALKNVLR
In short: as §1

[10] = tested on: T10, OR5M3 N3Y A156T
T10 sequence (whole entry): T1 sequence (whole entry) with N3Y, A156T
In short: as §1

[11] = target: T11, OR5M8 (Homo sapiens) (UniProt Q8NGP6)
T11 sequence (whole entry): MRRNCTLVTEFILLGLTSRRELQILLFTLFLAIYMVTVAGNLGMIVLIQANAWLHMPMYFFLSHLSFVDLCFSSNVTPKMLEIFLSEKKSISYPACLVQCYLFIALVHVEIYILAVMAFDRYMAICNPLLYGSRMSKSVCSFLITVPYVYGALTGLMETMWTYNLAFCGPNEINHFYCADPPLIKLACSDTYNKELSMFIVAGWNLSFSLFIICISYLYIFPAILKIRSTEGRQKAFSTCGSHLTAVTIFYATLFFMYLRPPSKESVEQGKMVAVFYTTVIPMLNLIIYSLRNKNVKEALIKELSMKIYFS
In short: as §1

[12] = target: T12, OR5M9 (Homo sapiens) (UniProt Q8NGP3)
T12 sequence (whole entry): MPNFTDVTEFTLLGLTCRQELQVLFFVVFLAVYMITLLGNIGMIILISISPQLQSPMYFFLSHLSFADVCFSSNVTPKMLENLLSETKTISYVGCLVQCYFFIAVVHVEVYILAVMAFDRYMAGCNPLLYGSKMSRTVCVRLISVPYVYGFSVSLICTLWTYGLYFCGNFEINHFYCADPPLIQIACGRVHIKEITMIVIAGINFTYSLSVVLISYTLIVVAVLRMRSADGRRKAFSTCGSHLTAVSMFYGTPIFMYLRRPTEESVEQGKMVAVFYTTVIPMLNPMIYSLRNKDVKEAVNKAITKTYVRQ
In short: as §1

[13] = tested on: T13, OR5MA L2F C311H
T13 sequence (whole entry): T8 sequence (whole entry) with L2F, C311H
In short: as §1

[14] = tested on: T14, OR5MA L2F Q54H C311H
T14 sequence (whole entry): T8 sequence (whole entry) with L2F, Q54H, C311H
In short: as §1

[15] = target: T15, OR5P2 (Homo sapiens) (UniProt Q8WZ92)
T15 sequence (whole entry): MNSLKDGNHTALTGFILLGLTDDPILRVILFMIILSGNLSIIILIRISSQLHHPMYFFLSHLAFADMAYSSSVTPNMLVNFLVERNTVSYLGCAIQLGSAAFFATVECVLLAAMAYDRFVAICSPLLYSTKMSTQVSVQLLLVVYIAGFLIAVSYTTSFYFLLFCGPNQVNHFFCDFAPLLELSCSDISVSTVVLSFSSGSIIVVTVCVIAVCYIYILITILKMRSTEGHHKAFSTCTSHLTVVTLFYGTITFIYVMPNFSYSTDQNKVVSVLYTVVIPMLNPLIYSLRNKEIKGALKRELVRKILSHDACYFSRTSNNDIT
In short: as §1

[16] = target: T16, OR5P3 (Homo sapiens) (UniProt Q8WZ94)
T16 sequence (whole entry): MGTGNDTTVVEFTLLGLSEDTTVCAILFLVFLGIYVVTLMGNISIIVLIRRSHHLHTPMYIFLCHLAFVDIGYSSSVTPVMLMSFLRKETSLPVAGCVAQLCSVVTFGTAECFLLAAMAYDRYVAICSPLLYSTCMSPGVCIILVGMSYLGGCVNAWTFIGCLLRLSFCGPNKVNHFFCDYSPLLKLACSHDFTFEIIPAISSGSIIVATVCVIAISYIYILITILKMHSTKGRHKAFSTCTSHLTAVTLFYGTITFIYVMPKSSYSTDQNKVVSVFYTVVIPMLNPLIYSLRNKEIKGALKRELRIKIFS
In short: as §1

[17] = tested on: T17, OR5P3 L301R
T17 sequence (whole entry): T16 sequence (whole entry) with L301R
In short: as §1

[18] = tested on: T18, OR5R1 C122R S128G F184L
T18 sequence (whole entry): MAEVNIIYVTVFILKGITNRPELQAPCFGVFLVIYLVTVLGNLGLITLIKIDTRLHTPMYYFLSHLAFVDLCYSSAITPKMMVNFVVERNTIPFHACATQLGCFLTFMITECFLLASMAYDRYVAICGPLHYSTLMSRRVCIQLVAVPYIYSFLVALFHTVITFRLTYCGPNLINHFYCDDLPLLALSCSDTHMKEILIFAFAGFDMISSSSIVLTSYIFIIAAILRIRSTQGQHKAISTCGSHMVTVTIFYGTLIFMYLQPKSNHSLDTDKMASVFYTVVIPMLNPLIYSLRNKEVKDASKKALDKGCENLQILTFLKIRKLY
In short: as §1

[19] = target: T19, OR5T1 (Homo sapiens) (UniProt Q8NG75)
T19 sequence (whole entry): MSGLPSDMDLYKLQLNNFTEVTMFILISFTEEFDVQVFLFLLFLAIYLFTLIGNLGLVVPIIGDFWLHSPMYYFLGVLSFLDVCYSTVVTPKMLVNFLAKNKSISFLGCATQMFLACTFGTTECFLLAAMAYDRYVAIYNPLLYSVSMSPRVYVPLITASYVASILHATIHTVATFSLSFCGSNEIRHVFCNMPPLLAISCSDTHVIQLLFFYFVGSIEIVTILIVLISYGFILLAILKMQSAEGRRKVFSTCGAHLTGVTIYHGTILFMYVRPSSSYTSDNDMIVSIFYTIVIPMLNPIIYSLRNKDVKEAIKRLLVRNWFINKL
In short: as §1

[20] = target: T20, OR5T2 (Homo sapiens) (UniProt Q8NGG2)
T20 sequence (whole entry): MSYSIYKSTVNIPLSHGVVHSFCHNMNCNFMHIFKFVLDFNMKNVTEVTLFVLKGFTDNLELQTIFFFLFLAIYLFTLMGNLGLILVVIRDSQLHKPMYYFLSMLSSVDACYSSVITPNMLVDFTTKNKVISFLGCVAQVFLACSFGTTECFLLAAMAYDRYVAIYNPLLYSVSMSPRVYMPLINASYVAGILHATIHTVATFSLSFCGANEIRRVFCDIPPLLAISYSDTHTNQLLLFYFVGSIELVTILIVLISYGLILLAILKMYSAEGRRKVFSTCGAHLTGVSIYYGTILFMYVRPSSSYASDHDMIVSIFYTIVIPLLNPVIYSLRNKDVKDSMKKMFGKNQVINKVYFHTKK
In short: as §1

Measured: odorant receptor agonist call

CCCC(=O)OC
inactive: [1]

CC1=C(O)C(=O)C(C)O1 (stereo unspecified)
active: [1]
inactive: all other assays above

CC1=C(O)C(=O)OC1C (stereo unspecified)
inactive: all assays above
